Measured values pooled from the literature.
Compare with care: the assays were run in different laboratories.
Target: Mitogen-activated protein kinase kinase kinase 4 (MAP3K4, Homo sapiens, UniProt Q9Y6R4)

O=C(c1ccc(Nc2nccc(-c3cc4ccccc4s3)n2)cc1)N1CCC(N2CCCC2)CC1  remaining binding (binding; competition with immobilised ligand; 1 µM): 70%
F[C@@H]1CCN(c2nccc(-c3cnn4ncccc34)n2)C1  remaining binding (binding; 1 µM): 78%
O=C(c1ccc(Nc2ncc(Cl)c(-c3ccc(Cl)s3)n2)cc1)N1CCC(N2CCCC2)CC1  remaining binding (binding; competition with immobilised ligand; 1 µM): 61%
O=C(NCC1CCOCC1)c1n[nH]cc1NC(=O)c1c(F)cccc1F  remaining binding (binding; competition with immobilised ligand; 1 µM): 100%
C[C@@H]1CCN(c2nccc(-c3cnn4ncccc34)n2)C1  remaining binding (binding; 1 µM): 100%
Cc1c[nH]c2nccc(Oc3c(F)cc(Nc4cc(Cl)nc(N)n4)cc3F)c12  remaining binding (cell-free assay; competition with immobilised ligand; 0.1 µM): 100%
COc1ncc2cc3ccccc3nc2c1C#N  remaining binding (cell-free assay; competition with immobilised ligand; 5 µM): 91%
C[C@@H]1CN(c2ccc3ncc(-c4ccc5[nH]nc(C6CC6)c5c4)n3n2)C[C@H](C)O1  remaining binding (binding; competition with immobilised ligand; 50 nM): 100%
N[C@H]1CCN(c2nccc(-c3cnn4ncccc34)n2)C1  remaining binding (binding; 1 µM): 100%
FC(F)(F)Oc1cccc(-c2cnc3ccc(-c4ccncc4)nn23)c1  remaining binding (cell-free assay; competition with immobilised ligand; 5 µM): 84%
CC(=O)N1CCC(c2ccc(C(=O)NC3=NCCN3)cc2C(F)(F)F)CC1  remaining binding (cell-free assay; competition with immobilised ligand; 1 µM): 81%
COc1cnc(Nc2cccc(S(N)(=O)=O)c2)nc1N1CCN(c2ccccc2)CC1  remaining binding (binding; competition with immobilised ligand; 1 µM): 100%
CN(C)c1nccc(-c2cnn3ncccc23)n1  remaining binding (binding; 1 µM): 100%
C[C@@H]1CN(c2cc(-c3n[nH]c4ccc(OC5(C)CC5)cc34)ncn2)C[C@H](C)O1  remaining binding (cell-free assay; competition with immobilised ligand; 0.1 µM): 100%
O=C(c1ccc(Nc2ncc(Cl)c(-c3cc4ccccc4s3)n2)cc1)N1CCC(N2CCCC2)CC1  remaining binding (binding; competition with immobilised ligand; 1 µM): 33%
C[C@@]1(Cc2ccc(C#N)cc2)C(=O)N(c2cc(Cl)cc(Cl)c2)c2ncc(C(=O)NC3(c4nc(C5CCC5)no4)CC3)n21  remaining binding (cell-free assay; competition with immobilised ligand; 1 µM): 100%
C=CC(=O)N1CCC(C(=O)NCC(=O)N2CCN(c3nc(-c4cnc(N)nc4C(F)F)nc(N4CCOCC4)n3)CC2)CC1  remaining binding (binding; competition with immobilised ligand; 1 µM): 100%
Cc1nc(N2CC[C@@H](O)C2)ncc1-c1cc(C(F)(F)F)cc2[nH]ncc12  remaining binding (binding; competition with immobilised ligand; 1 µM): 100%
Nc1ncc2c(n1)-c1c([nH]c3ccc(C#CC4CC4)cc13)CCCC2  remaining binding (binding; competition with immobilised ligand; 1 µM): 92%
CC1=C(C#N)C(c2ccc3c(c2)c(NC(=O)c2ccccc2C)nn3C)C(C#N)=C(C)N1  remaining binding (cell-free assay; competition with immobilised ligand; 1 µM): 84%
CN(C)c1nccc(-c2cnc3ncccn23)n1  remaining binding (binding; 1 µM): 100%
C[C@H](c1ccnc(Nc2nc3ccc(-c4cc(N(C)C)ncn4)cc3[nH]2)c1)N1CCN(C(=O)CC(F)(F)F)CC1  remaining binding (cell-free assay; competition with immobilised ligand; 0.1 µM): 96%
c1cnn2ncc(-c3ccnc(N4CCC45COC5)n3)c2c1  remaining binding (binding; 1 µM): 97%
